Screening results from PubChem BioAssay.
OX1R antag-1 – blocks the human orexin 1 receptor; inhibition, % at 6.6 µM; O43613; hit rate 1.8% among 330,000; AID 485270; OX1R-expressing cells, FRET antagonist read-out; in the data active = inhibition mostly above about 38%, no sharp cut-off; inactive = mostly below about 40%;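 also: 0% = agonist challenge alone and 100% = reference antagonist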
CHO parental Ca – counter-screen: ATP calcium response change in parental CHO cells; hit rate 0.63% among 330,000; inhibition, % at 5.6 µM; parental CHO-K1, ATP-induced calcium, Fluo-8 fluorescence;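 active = inhibition above that plate's mean sample inhibition plus 3 SD, cut at about 26% in these data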;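 also: 0% = ATP-challenged DMSO wells and 100% = DMSO wells without ATP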
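Assay system – parental CHO cells · Reagent – ATP stimulus · Detection – intracellular calcium via Fluo-8 no-wash fluorescent dye · Evaluation – percent inhibition of ATP-evoked calcium rise, normalized to controls · Controls – ATP wells versus no-ATP DMSO wells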
OX1R antag-2 – blocks the human orexin 1 receptor | inhibition, % at 5 µM | hit rate 0.43% among 330,000 | CHO/OX1R cells, Fluo-8 calcium fluorescence, orexin A;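 active = inhibition above its plate's threshold, mean inhibition of all tested compounds on the plate plus 3 SD, cut at about 37% in these data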;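 also: 0% = orexin A challenge wells and 100% = SB-334867-A antagonist wells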
OXTR potentiate – potentiates the human oxytocin receptor response; P30559; CHO-OTR cells, Fluo-8 calcium fluorescence, potentiator mode; 0% = oxytocin EC15, 100% = EC100; activation, % at 3 µM; hit rate 0.061% among 320,000; AID 2445;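 active = activation above that plate's cutoff, the mean activation of tested compounds plus 3 SD, cut at about 6.6% in these data, passing the limit was not always enough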;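 also: 100% uses oxytocin at 75 nM as the full agonist control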
Target sequence (P30559 whole entry, looked up): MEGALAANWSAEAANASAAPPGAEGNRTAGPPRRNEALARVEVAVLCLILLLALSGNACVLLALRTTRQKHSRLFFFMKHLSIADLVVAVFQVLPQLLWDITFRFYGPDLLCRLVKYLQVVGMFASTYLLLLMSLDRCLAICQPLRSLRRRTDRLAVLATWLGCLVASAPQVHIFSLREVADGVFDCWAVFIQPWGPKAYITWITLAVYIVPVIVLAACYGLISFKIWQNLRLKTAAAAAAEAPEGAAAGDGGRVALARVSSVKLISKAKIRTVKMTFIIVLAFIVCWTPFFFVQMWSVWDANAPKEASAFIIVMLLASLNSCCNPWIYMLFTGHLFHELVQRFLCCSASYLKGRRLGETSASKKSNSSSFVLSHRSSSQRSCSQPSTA
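test system = CHO-OTR cells, human receptor | compound = single-point 3.0 µM | schedule = 6 min compound pre-incubation at room temperature, 100 s kinetic read | signal = Fluo-8 no-wash calcium dye fluorescence, excitation 470-495 nm, emission 515-575 nm | repeats = single well per compound, singlicate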
V1aR counter – V1a receptor agonism, counter-screen for OXTR agonists; P37288; CHO-V1R cells, Fluo-8 calcium fluorescence, agonist mode; 0% DMSO, 100% 3 nM vasopressin; activation, % at 3 µM; hit rate 0.25% among 320,000;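 active = activation above the mean activation of all tested compounds plus 3 SD, per screening run, cut at about 20% in these data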;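 also: signal is peak over basal fluorescence ratio across a 100 second FLIPR read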
OXTR ag – agonists of human oxytocin receptor; P30559; activation, % at 3 µM; AID 2435; hit rate 0.32% among 320,000; CHO-OTR cells, Fluo-8 calcium fluorescence; normalized: DMSO 0%, oxytocin 100%;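 active = activation above the mean of all tested compounds plus 3 SD, cutoff set per screening run, cut at about 20% in these data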;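 also: peak over basal fluorescence ratio from a 100 s FLIPR kinetic read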
* hit, by the source's call. Only some compounds are listed: those with a hit (about 2.7% of all), similar ones and a draw of the others.

SMILES | OX1R antag-1 | CHO parental Ca | OX1R antag-2 | OXTR potentiate | V1aR counter | OXTR ag
Cc1ccc(C)c(N2CCN(C(=O)c3ccc(CSc4nc5ccncc5[nH]4)cc3)CC2)c1 | 15.5 | 44.0* | 52.9* | -25.1 | 10.7 | 11.9
COc1ccc(CC(=O)Nc2oc(-c3ccccc3)c(-c3ccccc3)c2C#N)cc1OC | 33.3 | -13.1 | -12.3 | -2.8 | -0.4 | -0.7
Cc1ccc(-n2cnnn2)c2cccnc12 | 3.5 | -0.3 | -1.3 | -0.2 | 0.4 | 0.1
COc1cccc(-c2nn(C)c3sc(C(=O)NCc4ccc(C)o4)cc23)c1 | 71.7* | -21.7 | -25.5 | 2.1 | 0.6 | -1.4
COc1ccccc1NC(=O)c1c(Nc2ccccc2F)sc(C(=O)Nc2cccc(Cl)c2)c1N | 15.5 | 42.5* | 36.9 | -6.2 | 13.1 | 7.7
Cc1c(-n2c(O)c(C3=c4ccccc4=NC3=O)sc2=O)c(=O)n(-c2ccccc2)n1C | 15.2 | -6.5 | -12.7 | -1.5 | 1.1 | 0.0
Cc1nn(CC(=O)Nc2ccccc2C(F)(F)F)c(=O)c2cccn12 | 7.6 | -9.0 | -4.6 | -6.5 | 0.4 | -0.4
CCCN(CCC)C(=O)c1ccc2c(c1)S(=O)(=O)c1ccccc1C2=O | 45.9 | -11.2 | -20.6 | -0.2 | 0.7 | -0.5
COC(=O)CSc1nc2ccc(NC(=O)CSc3nnnn3Cc3ccccc3)cc2s1 | 62.2 | 51.4* | 51.4* | -19.0 | 4.0 | 3.6
O=C(Nc1cccc(-n2cnnn2)c1)c1ccoc1COc1ccc(Cl)cc1 | 6.8 | 7.8 | 11.8 | -10.4 | 1.9 | 3.0
O=S(=O)(c1cccs1)N1CCN(CC(O)COc2cc(Cl)ccc2Cl)CC1 (stereo unspecified) | 74.7* | 69.4* | 74.2* | -23.1 | 11.4 | 19.3
O=C(O)CCCNc1cc(N2CCC3(CC2)OCCO3)c2noc3c2c1C(=O)c1ccccc1-3 | 65.0* | -10.7 | -0.1 | -1.7 | -1.4 | -0.6
Cc1ccc(NC(=O)CSc2nc3nc(C)c(Br)cc3[nH]2)cc1F | 44.6* | -16.5 | -3.8 | -7.2 | 1.2 | -0.1
O=C(NCC(c1cccs1)N1CCOCC1)c1cc2ccccc2o1 (stereo unspecified) | 21.1 | -13.0 | 0.5 | -4.7 | -0.7 | -0.6
CC(C)[C@H](CO)N(Cc1cccc(F)c1)c1nc(Nc2cccc(Cl)c2)c2ncn(C(C)C)c2n1 | 3.1 | 37.0* | 32.8 | -4.9 | 18.8 | 7.7
CCOC(=O)C1(Cc2cccc(Cl)c2)CCCN(CCO)C1 (stereo unspecified) | 14.2 | -11.5 | -28.7 | -9.2 | 0.1 | -0.2
CC1(C)Cc2c(cnn2-c2ccc(F)cc2)C(NC(=O)CN2CCCCC2=O)C1 (stereo unspecified) | 17.3 | -21.7 | -14.8 | -7.4 | -0.6 | -1.3
Cn1ncc([N+](=O)[O-])c1C(=O)N/N=C/c1ccc(F)cc1 | 42.7 | -5.0 | -4.3 | -3.3 | 1.1 | 0.4
O=C(Nc1ccc(Cl)cc1)Nc1nc(-c2ccccc2O)cs1 | 46.2 | 73.9* | 41.2* | -8.1 | 12.5 | 12.1
CCN1CCN(c2ccc(S(=O)(=O)N3CCCCC3)cc2NC(=O)Cc2ccccc2)CC1 | 13.6 | -23.2 | -19.8 | -11.6 | -0.2 | 0.5
Cc1c(C2(O)CCCCC2)[nH]c2ccc(C(F)(F)F)cc12 | 52.5* | 57.1* | 46.7 | -0.9 | 2.6 | -0.2
O=C(CSc1nnc2scc(-c3ccccc3)n12)Nc1nsc(-c2ccccc2)n1 | 72.6* | -26.9 | 9.2 | -7.5 | 0.0 | -0.8
CCCC(=O)Nc1ccc(C=C(C(C)=O)C(C)=O)cc1 | 9.7 | -3.6 | 3.1 | -3.1 | -0.4 | 0.4
CNc1nnc(Sc2ncccc2[N+](=O)[O-])s1 | 47.5* | -7.7 | -0.7 | -4.7 | 0.9 | 1.0
Cc1cc(NC(=O)C2C3C(=O)N(CCC(C)C)C(C(=O)NCc4ccccc4)C34C=CC2(C)O4)no1 (stereo unspecified) | 46.1* | 1.8 | -2.3 | -10.2 | -1.0 | -1.6
CN1CCN(NC(=O)c2ccc(Br)c(S(=O)(=O)N3CCOCC3)c2)CC1 | 3.5 | -6.9 | 7.4 | -3.3 | -0.1 | 0.4
CCOC(=O)c1ccc(/C=N/O)[n+](Cc2ccccc2)c1 | 59.9* | -0.2 | -2.2 | 2.3 | 0.9 | -0.1
Cn1cc(C(=O)N/N=C/c2ccc([N+](=O)[O-])cc2)c2ccccc21 | 9.0 | -12.7 | -11.2 | -2.1 | 0.5 | -0.3
